# Where a SMILES comes first, the peptide text is derived from it. [ ]: non-standard residue; d: D form. The star is where a group is joined. X1 = CCCCCCCCCCCCCCCC(=O)OCCC(=O)*; Palmitoyl = CCCCCCCCCCCCCCCC(=O)*; X2 = CCCCCCCCCCCCCCCCCC*; Sar = CNCC(=O)O
# Key:
# [1] = molecular target: T1, Type-1 angiotensin II receptor (Bos taurus, UniProt P25104); assay: Dissociation constant for [125 I] Ang binding to type 1 Angiotensin II receptor of bovine adrenocortical membranes
# T1 sequence (P25104 whole entry): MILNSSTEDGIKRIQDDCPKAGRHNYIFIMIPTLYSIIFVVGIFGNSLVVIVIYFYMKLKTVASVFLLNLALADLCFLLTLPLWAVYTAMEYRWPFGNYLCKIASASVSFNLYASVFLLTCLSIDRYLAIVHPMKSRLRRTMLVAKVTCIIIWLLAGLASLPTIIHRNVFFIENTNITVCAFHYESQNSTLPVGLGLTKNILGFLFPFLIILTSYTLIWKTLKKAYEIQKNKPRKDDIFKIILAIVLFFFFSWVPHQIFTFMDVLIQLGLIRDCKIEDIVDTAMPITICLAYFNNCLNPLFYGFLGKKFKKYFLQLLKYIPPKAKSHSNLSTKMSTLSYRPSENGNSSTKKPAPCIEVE
# [2] = molecular target: T2, Type-1 angiotensin II receptor (Oryctolagus cuniculus, UniProt P34976); assay: Negative log of the dose of antagonist (compound) that reduces response of a double dose of […] to that of a single dose, on rabbit aorta; format: functional, tissue-based; details: for Kb: read-out: pA2 (converted)
# T2 sequence (P34976 whole entry): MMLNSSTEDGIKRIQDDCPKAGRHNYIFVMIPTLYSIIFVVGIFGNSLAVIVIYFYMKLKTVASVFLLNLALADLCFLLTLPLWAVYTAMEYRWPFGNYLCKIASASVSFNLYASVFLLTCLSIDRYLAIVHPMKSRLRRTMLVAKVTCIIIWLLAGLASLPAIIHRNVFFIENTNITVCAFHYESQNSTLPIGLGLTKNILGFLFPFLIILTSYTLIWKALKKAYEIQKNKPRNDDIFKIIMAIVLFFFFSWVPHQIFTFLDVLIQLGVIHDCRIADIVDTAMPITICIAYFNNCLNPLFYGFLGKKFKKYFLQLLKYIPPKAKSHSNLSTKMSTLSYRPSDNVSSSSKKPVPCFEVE
# Procedure, shortened: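 Rabbit thoracic aorta rings in oxygenated Krebs, pH 7.4, at 37 °C under 2 g tension were preincubated 10 min with single antagonist concentrations. Ang concentration-response curves were then run with and without antagonist. pA2 came from Schild plot, or was estimated from lower doses for long-acting analogues. Duration was followed by Ang curves at 30 min, 1.5 h and 3 h, washing every 20 min. At least three evaluations were done.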
# [3] = species on record: Oryctolagus cuniculus; assay: Negative log of the dose of agonist that produces half-maximal contraction on rabbit aorta; format: functional
# Procedure, shortened: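 New Zealand rabbit thoracic aorta rings (5 mm) were held in oxygenated Krebs, pH 7.4, at 37 °C under 2 g tension and equilibrated for 90 min. Isometric contractions were recorded. Cumulative dose-response curves (5 × 10^-11–10^-5 M) were expressed as % of maximal Ang stimulation, and pD2 was taken as the negative log of the dose giving half-maximal contraction. At least three evaluations were done.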
# [4] = molecular target: T3, Type-1 angiotensin II receptor (Bos taurus) (UniProt P25104); assay: Relative affinity for type 1 Angiotensin II receptor of bovine adrenocortical membranes compared to angiotensin
# T3 sequence (whole entry): T1 sequence (P25104 whole entry)
# Procedure, shortened: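 Bovine adrenocortical membranes were incubated in 25 mM Tris/HCl (100 mM NaCl, 5 mM MgCl2, 0.2% BSA, pH 7.4) with peptide across 5 × 10^-11–10^-5 M and 30 pM [125I]Ang (final) for 45 min at 22 °C. Bound radioactivity was filtered and gamma-counted, with nonspecific binding defined by 1 µM Ang. […] At least three experiments were run in duplicate.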
# [5] = molecular target: T4, Type-1 angiotensin II receptor (Oryctolagus cuniculus) (UniProt P34976); assay: Relative affinity compared to the affinity of angiotensin II(Ang=100%) for Angiotensin II receptor, type 1 on rabbit aorta; format: tissue-based
# T4 sequence (whole entry): T2 sequence (P34976 whole entry)
Kd [1],RA [4],Compound,pD2 [3],further results
3.55 nM,–,CCCCCCCCCCCCCCCC(=O)Oc1ccc(C[C@H](NC(=O)[C@@H](NC(=O)[C@H](CCCN=C(N)N)NC(=O)CNC)C(C)C)C(=O)N[C@H](C(=O)N[C@@H](Cc2c[nH]cn2)C(=O)N2CCC[C@H]2C(=O)N[C@@H](Cc2ccccc2)C(=O)O)C(C)C)cc1 [listing 1 of 2 here],–,Kb [2]: 36.3 nM
–,–,CNCC(=O)N[C@@H](CCCN=C(N)N)C(=O)N[C@H](C(=O)N[C@@H](Cc1ccc(O)cc1)C(=O)N[C@H](C(=O)N[C@@H](Cc1c[nH]cn1)C(=O)N1CCC[C@H]1C(=O)N[C@@H](Cc1ccccc1)C(=O)O)C(C)C)C(C)C,8.57,–
–,2.57,CCCCCCCCCCCCCCCC(=O)Oc1ccc(C[C@H](NC(=O)[C@@H](NC(=O)[C@H](CCCN=C(N)N)NC(=O)CNC)C(C)C)C(=O)N[C@H](C(=O)N[C@@H](Cc2c[nH]cn2)C(=O)N2CCC[C@H]2C(=O)N[C@H](Cc2ccc3ccccc3c2)C(=O)O)C(C)C)cc1,–,–
105 nM,5.53,CC(C)[C@H](NC(=O)[C@H](CCCN=C(N)N)NC(=O)CCO)C(=O)N[C@@H](Cc1ccc(O)cc1)C(=O)N[C@H](C(=O)N[C@@H](Cc1c[nH]cn1)C(=O)N1CCC[C@H]1C(=O)N[C@@H](Cc1ccccc1)C(=O)O)C(C)C,7.23,RA [5]: 7.95
17.8 nM,32.4,CC(=O)N[C@@H](CO)C(=O)N[C@@H](CCCN=C(N)N)C(=O)N[C@H](C(=O)N[C@@H](Cc1ccc(O)cc1)C(=O)N[C@H](C(=O)N[C@@H](Cc1c[nH]cn1)C(=O)N1CCC[C@H]1C(=O)N[C@@H](Cc1ccccc1)C(=O)O)C(C)C)C(C)C (Ac-SRVYVHPF-OH),7.54,RA [5]: 16.2
–,34.7,CNCC(=O)N[C@@H](CCCN=C(N)N)C(=O)N[C@H](C(=O)N[C@@H](Cc1ccc(O)cc1)C(=O)N[C@H](C(=O)N[C@@H](Cc1c[nH]cn1)C(=O)N1CCC[C@H]1C(=O)N[C@H](Cc1ccc2ccccc2c1)C(=O)O)C(C)C)C(C)C,–,–
–,162,CCCCCCCCCCCCCCCC(=O)Oc1ccc(C[C@H](NC(=O)[C@@H](NC(=O)[C@H](CCCN=C(N)N)NC(=O)CNC)C(C)C)C(=O)N[C@H](C(=O)N[C@@H](Cc2c[nH]cn2)C(=O)N2CCC[C@H]2C(=O)N[C@H](Cc2ccccc2)C(=O)O)C(C)C)cc1,–,–
490 nM,–,CCCCCCCCCCCCCCCC(=O)OC[C@H](NC(C)=O)C(=O)N[C@@H](CCCNC(=N)N)C(=O)N[C@H](C(=O)N[C@@H](Cc1ccc(O)cc1)C(=O)N[C@H](C(=O)N[C@@H](Cc1cnc[nH]1)C(=O)N1CCC[C@H]1C(=O)N[C@@H](Cc1ccccc1)C(=O)O)C(C)C)C(C)C (Ac-S(Palmitoyl)RVYVHPF-OH),–,–
–,–,CCCCCCCCCCCCCCCC(=O)Oc1ccc(C[C@H](NC(=O)[C@@H](NC(=O)[C@H](CCCN=C(N)N)NC(=O)CNC)C(C)C)C(=O)N[C@H](C(=O)N[C@@H](Cc2c[nH]cn2)C(=O)N2CCC[C@H]2C(=O)N[C@@H](Cc2ccccc2)C(=O)O)C(C)C)cc1 [listing 2 of 2 here],7.61,–
–,1.17,CCCCCCCCCCCCCCCC(=O)OC[C@H](NC(C)=O)C(=O)N[C@@H](CCCN=C(N)N)C(=O)N[C@H](C(=O)N[C@@H](Cc1ccc(O)cc1)C(=O)N[C@H](C(=O)N[C@@H](Cc1c[nH]cn1)C(=O)N1CCC[C@H]1C(=O)N[C@@H](Cc1ccccc1)C(=O)O)C(C)C)C(C)C (Ac-S(Palmitoyl)RVYVHPF-OH),<5.5,–
1550 nM,–,CCCCCCCCCCCCCCCCCCOc1ccc(C[C@H](NC(=O)[C@@H](NC(=O)[C@H](CCCNC(=N)N)NC(=O)CNC)C(C)C)C(=O)N[C@H](C(=O)N[C@@H](Cc2cnc[nH]2)C(=O)N2CCC[C@H]2C(=O)N[C@@H](Cc2ccccc2)C(=O)O)C(C)C)cc1 (H-[Sar]RVY(X2)VHPF-OH),–,–
224 nM,–,CCCCCCCCCCCCCCCC(=O)Oc1ccc(C[C@H](NC(=O)[C@@H](NC(=O)[C@H](CCCNC(=N)N)NC(=O)CNC)C(C)C)C(=O)N[C@H](C(=O)N[C@@H](Cc2cnc[nH]2)C(=O)N2CCC[C@H]2C(=O)N[C@H](Cc2ccc3ccccc3c2)C(=O)O)C(C)C)cc1,–,Kb [2]: 102 nM
6460 nM,0.09,CC(C)[C@H](NC(=O)[C@H](CCCN=C(N)N)NC(=O)CCO)C(=O)N[C@@H](Cc1ccc(O)cc1)C(=O)N[C@H](C(=O)N[C@@H](Cc1c[nH]cn1)C(=O)N1CCC[C@H]1C(=O)N[C@H](Cc1ccccc1)C(=O)O)C(C)C,–,Kb [2]: 4900 nM
–,100,CC[C@H](C)[C@H](NC(=O)[C@H](Cc1ccc(O)cc1)NC(=O)[C@@H](NC(=O)[C@H](CCCNC(=N)N)NC(=O)[C@@H](N)CC(=O)O)C(C)C)C(=O)N[C@@H](Cc1cnc[nH]1)C(=O)N1CCC[C@H]1C(=O)N[C@@H](Cc1ccccc1)C(=O)O [ANGIOTENSIN II],8.33,RA [5]: 100
7.59 nM,–,CC(C)[C@H](NC(=O)[C@H](CCCNC(=N)N)NC(=O)[C@@H](N)CO)C(=O)N[C@@H](Cc1ccc(O)cc1)C(=O)N[C@H](C(=O)N[C@@H](Cc1cnc[nH]1)C(=O)N1CCC[C@H]1C(=O)N[C@@H](Cc1ccccc1)C(=O)O)C(C)C (H-SRVYVHPF-OH),–,–
2750 nM,0.21,CCCCCCCCCCCCCCCC(=O)OCCC(=O)N[C@@H](CCCN=C(N)N)C(=O)N[C@H](C(=O)N[C@@H](Cc1ccc(O)cc1)C(=O)N[C@H](C(=O)N[C@@H](Cc1c[nH]cn1)C(=O)N1CCC[C@H]1C(=O)N[C@@H](Cc1ccccc1)C(=O)O)C(C)C)C(C)C (X1-RVYVHPF-OH),5.46,RA [5]: 0.13
–,0.21,CCCCCCCCCCCCCCCC(=O)OC[C@H](NC(C)=O)C(=O)N[C@@H](CCCN=C(N)N)C(=O)N[C@H](C(=O)N[C@@H](Cc1ccc(O)cc1)C(=O)N[C@H](C(=O)N[C@@H](Cc1c[nH]cn1)C(=O)N1CCC[C@H]1C(=O)N[C@H](Cc1cccc2ccccc12)C(=O)O)C(C)C)C(C)C,–,pKd [1]: 5.65; pA2 [2]: < 5.5
–,407,CNCC(=O)N[C@@H](CCCN=C(N)N)C(=O)N[C@H](C(=O)N[C@@H](Cc1ccc(O)cc1)C(=O)N[C@H](C(=O)N[C@@H](Cc1c[nH]cn1)C(=O)N1CCC[C@H]1C(=O)N[C@H](Cc1ccccc1)C(=O)O)C(C)C)C(C)C,–,RA [5]: 174
–,75.8,CC(C)[C@H](NC(=O)[C@H](CCCN=C(N)N)NC(=O)[C@@H](N)CO)C(=O)N[C@@H](Cc1ccc(O)cc1)C(=O)N[C@H](C(=O)N[C@@H](Cc1c[nH]cn1)C(=O)N1CCC[C@H]1C(=O)N[C@@H](Cc1ccccc1)C(=O)O)C(C)C (H-SRVYVHPF-OH),7.68,RA [5]: 22.4
–,1.78,CC(=O)N[C@@H](CO)C(=O)N[C@@H](CCCN=C(N)N)C(=O)N[C@H](C(=O)N[C@@H](Cc1ccc(O)cc1)C(=O)N[C@H](C(=O)N[C@@H](Cc1c[nH]cn1)C(=O)N1CCC[C@H]1C(=O)N[C@H](Cc1cccc2ccccc12)C(=O)O)C(C)C)C(C)C,–,pKd [1]: 6.49; pA2 [2]: 6.99
16.6 nM,–,CNCC(=O)N[C@@H](CCCNC(=N)N)C(=O)N[C@H](C(=O)N[C@@H](Cc1ccc(O)cc1)C(=O)N[C@H](C(=O)N[C@@H](Cc1cnc[nH]1)C(=O)N1CCC[C@H]1C(=O)N[C@H](Cc1ccc2ccccc2c1)C(=O)O)C(C)C)C(C)C,–,Kb [2]: 7.94 nM

# Reference: ChEMBL document CHEMBL1130396, “Angiotensin analogues palmitoylated in positions 1 and 4” (J Med Chem, 1997)
